KCNQ1 act = potentiators or activators of KCNQ1 channel, primary screen, cell-based, thallium flux, high-throughput; Potassium voltage-gated channel subfamily KQT member 1 (Homo sapiens), P51787; CHO-K1 KCNQ1, thallium flux FluxOR fluorescence; hits give high values; B-score at 10 µM; 310,000 tested, 0.35% active; AID 2648, 2010;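 active means fluorescence ratio B-score, a plate-corrected score, at least three library SD, with initial intensity B-score within 5 SD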
Target sequence (P51787 whole entry, looked up): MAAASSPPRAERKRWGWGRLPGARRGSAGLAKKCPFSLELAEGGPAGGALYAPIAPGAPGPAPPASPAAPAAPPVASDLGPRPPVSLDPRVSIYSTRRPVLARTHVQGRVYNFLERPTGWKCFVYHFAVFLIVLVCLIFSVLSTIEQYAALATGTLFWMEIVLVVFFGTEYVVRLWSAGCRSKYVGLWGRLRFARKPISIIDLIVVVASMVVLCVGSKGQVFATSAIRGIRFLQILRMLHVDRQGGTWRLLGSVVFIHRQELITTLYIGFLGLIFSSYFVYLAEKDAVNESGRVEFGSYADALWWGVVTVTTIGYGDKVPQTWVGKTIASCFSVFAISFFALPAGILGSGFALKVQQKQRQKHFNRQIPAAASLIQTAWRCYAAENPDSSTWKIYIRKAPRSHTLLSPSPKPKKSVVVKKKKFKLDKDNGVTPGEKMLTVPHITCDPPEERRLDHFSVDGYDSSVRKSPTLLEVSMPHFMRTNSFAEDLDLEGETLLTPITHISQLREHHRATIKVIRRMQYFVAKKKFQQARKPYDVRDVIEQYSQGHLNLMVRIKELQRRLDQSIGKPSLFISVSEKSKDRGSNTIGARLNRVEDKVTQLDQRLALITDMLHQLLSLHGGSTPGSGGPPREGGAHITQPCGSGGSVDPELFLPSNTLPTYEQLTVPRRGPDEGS
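Test system: CHO-K1 cells stably expressing KCNQ1 / Medium: assay buffer / Also added: depolarizing K+/Tl+ stimulus, K2SO4 and Tl2SO4 each 12.5 mM in 5x stock / Incubation: 90 min dye loading and 20 min compound exposure, both at room temperature / Signal: thallium influx via FluxOR fluorescence, kinetic imaging / Evaluation: B score of baseline-normalized fluorescence ratio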
KCNK9 inh = KCNK9 potassium channel inhibitors, primary screen, HEK293 cells, thallium flux | B-score at 10 µM | 310,000 tested, 1.2% active | FluxOR thallium flux fluorescence; hits give low values | AID 488922, 2010;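 active means ratio B-score over 3 SD below the library mean, with starting fluorescence within 5 SD of its mean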;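 further: negative B-score means less thallium flux so channel inhibition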
KCNK3 block = human KCNK3 channel inhibitors, primary screen, CHO cells, FluxOR thallium flux, B-score. FluxOR fluorescence; hits give low values. B-score at 10 µM. 340,000 tested, 0.84% active. AID 602410, 2012;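 active means B-score under library mean minus 4 SD, starting fluorescence ratio at most library mean plus 5 SD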;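 further: more negative B-score means stronger inhibition of thallium flux through KCNK3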
KCNQ1 inh = inhibitors of human KCNQ1 channel, primary screen, cell-based, thallium flux, high-throughput | B-score at 10 µM | 310,000 tested, 1.3% active | CHO-K1 KCNQ1, FluxOR thallium flux fluorescence; hits give high values;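 active means compounds whose thallium flux B-score, printed positive for inhibition, exceeds three library SD while starting fluorescence stays within three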;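 further: channel opened by potassium depolarization with thallium stimulus after 20 min compound exposure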
Kir21 block = inhibitors of mouse Kir2.1 inward-rectifier potassium channel; Inward rectifier potassium channel 2 (Mus musculus), P35561; HEK293-Kir2.1, FluxOR thallium flux fluorescence; hits give low values; B-score at 10 µM; 310,000 tested, 0.85% active;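 active means fluorescence ratio B-score at or below minus 3 SD of library scores, with starting-brightness B-score within 2 SD, cut at about -4.2 in these data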;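 further: channel flux triggered by added potassium and thallium sulfate stimulus; B-score of peak minus minimum fluorescence over baseline after thallium stimulus; more negative B-score means stronger Kir2.1 block with less thallium influx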
hERG rescue = hERG rescue from dofetilide block, primary screen, cell-based, CHO-hERG, FluxOR thallium flux, dofetilide IC70. Voltage-gated inwardly rectifying potassium channel KCNH2 (Homo sapiens), Q12809. dofetilide IC70 present. activation (rescue from dofetilide block), less the hit threshold, % at 10 µM. 310,000 tested, 0.51% active. AID 1511, 2009;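 active means activation above the mean of controls blocked by dofetilide plus 5 SD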;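 further: thallium influx through hERG after potassium depolarization seen as dye fluorescence rise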
KCNK9 block conf = KCNK9 potassium channel inhibitors, confirmation, HEK293 cells, thallium flux, duplicate; FluxOR thallium flux fluorescence; 4,900 tested, 43% active; inhibition, % at 10 µM; shares compounds with KCNK9 inh; AID 492992, 2010;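 active means thallium signal inhibited by more than 5 SD of the compound-free buffer control wells, on both duplicate plates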;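 further: 0% = assay buffer control wells without compound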
Kir2-1 spec = mouse Kir2.1 channel inhibition, confirmation, selectivity assay for KCNK9 modulator project, cell-based, HEK293, thallium flux | shares compounds with KCNK9 inh | 4,900 tested, 4% active | inhibition, % at 10 µM | Kir2.1 cells, FluxOR thallium flux fluorescence;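 active means thallium signal drop more than 5 SD beyond the mean of the no-compound control wells, seen in both duplicate plates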;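 further: signal is fluorescence rise after thallium addition divided by baseline fluorescence; plate controls were assay buffer only for no effect and full block by chlorpromazine control for full effect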
HEK293 Tl ctr = thallium flux in non-induced HEK293 cells, confirmation, counter-screen for KCNK9 inhibitor project, cell-based, second counter screen, non-induced KCNK9-HEK293 | shares compounds with KCNK9 inh | FluxOR thallium flux | inhibition, % at 10 µM | 4,900 tested, 40% active;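 active means thallium signal drop beyond 5 SD of the untreated control mean, on both duplicate plates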;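 further: plate controls were buffer only IC0 wells for no effect and SID17386958 at its maximal inhibitory level for full effect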
Starred values were filed as active, the others as inactive; i = inactive; / = not tested or not shown. An excerpt weighted towards active compounds, which were near 3.7% of everything screened.

SMILES | KCNQ1 act | KCNK9 inh | KCNK3 block | KCNQ1 inh | Kir21 block | hERG rescue | KCNK9 block conf | Kir2-1 spec | HEK293 Tl ctr
COc1cc(C2SCC(=O)N2c2nnc(C34CC5CC(CC(C5)C3)C4)s2)cc(OC)c1OC (stereo not given) | i | i | i | i | 1.13 | -6.3 | i | i | i
Cc1ccc(N(CCCCN2C(=O)c3ccccc3C2=O)C(=O)c2cccs2)cc1 | i | i | i | i | 0.3 | -11.4 | i | i | i
O=c1[nH]c(=S)[nH]cc1Oc1ccccc1 | / | / | i | / | / | / | / | / | /
COCCSc1ccccc1C(=O)Nc1ccccc1C#N | i | i | i | i | -0.1 | -12.0 | / | / | /
O=C(Nc1ccc(-c2cn3c(n2)SCC3)cc1)c1ccc2c(c1)OCO2 | i | i | i | i | 0.02 | -14.8 | / | / | /
Cc1ccc(S(=O)(=O)Nc2ccccc2C(=O)Nc2nc(-c3ccc(F)cc3)cs2)cc1 | i | -10.1* | i | i | -1.48 | -16.5 | 63.5%* | i | 39.0%*
COc1cc(NS(=O)(=O)c2ccc(N/C=C(\C#N)c3nc4cc(Cl)ccc4o3)cc2)nc(OC)n1 | i | i | i | i | 0.21 | -7.7 | i | i | i
Cc1nn(-c2ccccc2)c(Cl)c1/C=N/NC(=O)OC(C)(C)C | i | -11.4* | i | i | -0.67 | -9.1 | 49.0%* | i | i
COc1ccccc1CNc1cc(CSc2ccc(Cl)cc2)nc(C)n1 | i | i | i | i | -2.18 | -6.2 | i | 46.0%* | i
O=C1CN(C(=O)COc2ccc(F)cc2Br)c2ccccc2N1 | i | i | i | i | -1.53 | -2.5 | / | / | /
Cc1cc(C)n(CCCN2C(=O)c3cccc4cccc(c34)C2=O)n1 | i | i | i | i | -0.52 | -3.3 | / | / | /
CCOc1ccccc1NC(=O)CSc1nnc(-c2ccccc2Cl)n1Cc1ccco1 | i | -10.3* | i | i | -2.24 | -6.9 | 53.0%* | i | 35.5%*
FC(F)(F)c1ccc(Cl)c(-n2c(Cc3cccs3)n[nH]c2=S)c1 | i | i | i | i | -2.53 | -17.3 | / | / | /
CC1(C)Cc2ccccc2-c2nc(NN)[nH]c(=O)c21 | i | i | i | i | -1.32 | -9.2 | / | / | /
Cc1cc(NCCOCCO)n2c(nc3ccccc32)c1C#N | i | -13.9* | i | i | -0.1 | -3.1 | 35.5%* | i | i
CN1N=C(c2ccc(Cl)cc2)CC(c2ccc(Cl)cc2)C1=O (stereo not given) | i | -10.7* | i | i | 1.53 | -7.4 | 38.5%* | i | 40.0%*
CC(C)(C)NC(=O)Cn1nc(C(F)(F)F)c2c1CCCC2 | i | i | i | i | 1.24 | -4.5 | i | i | i
COc1ccc(C(=O)Nc2oc(-c3ccccc3)c(-c3ccccc3)c2C#N)cc1OC | i | -9.25* | i | i | 1.07 | -11.4 | 49.0%* | i | 38.5%*
Cc1ccc(S(=O)(=O)N2c3ccccc3CC2C)cc1 (stereo not given) | i | i | i | i | -2.45 | -14.9 | / | / | /
Cc1oc2cc3oc(=O)c(CCC(=O)N(C)CC(=O)O)c(C)c3cc2c1C | i | i | i | i | -0.02 | -5.9 | / | / | /
Cc1cc(C(=O)Nc2ccc(Cl)cc2)c(C)n1Cc1cccs1 | i | i | i | i | 0.21 | -14.0 | i | i | i
CC(C)(C)n1nnnc1C(c1ccc(F)cc1)N(Cc1ccc(F)cc1)Cc1ccco1 (stereo not given) | i | -15* | i | 7* | -0.17 | -15.1 | 71.5%* | i | 40.0%*
COc1cc(=O)[nH]c(SCC(=O)Nc2nc3c(s2)CCCC3)n1 | i | i | i | i | 3.33 | -0.9 | / | / | /
Cc1cccc2sc(N(CCCN(C)C)C(=O)c3ccc(C(=O)c4ccccc4)cc3)nc12 | i | i | i | i | 1.48 | -22.8 | i | i | i
CCC(=O)N1CCN(c2ccccc2NC(=O)COc2cc(C)ccc2C(C)C)CC1 | i | -8.22* | i | i | -2.09 | -4.9 | 46.0%* | i | 28.5%*
SMILES | KCNQ1 act | KCNK9 inh | KCNK3 block | KCNQ1 inh | Kir21 block | hERG rescue | KCNK9 block conf | Kir2-1 spec | HEK293 Tl ctr
CN(Cc1ccccc1)C(=O)CSc1nc2ccccc2c(=O)n1Cc1ccco1 | i | i | i | i | -1.87 | -19.0 | i | i | i
CCOC(=O)C1=C(O)/C(=C/c2cc(OC)c(O)c(OC)c2)SC1=Nc1ccc(OC)cc1 | i | -9.88* | i | i | -1.65 | -1.1 | i | i | i
COc1ccccc1CN(Cc1cc2cc(C)ccc2[nH]c1=O)Cc1nnnn1Cc1ccco1 | i | -8.7* | i | i | -1.68 | -6.7 | i | i | 36.0%*
COCCCn1c(=O)c2sccc2n2c(CCCC(=O)NCc3cccc(OC)c3)nnc12 | i | i | i | i | 0.93 | -8.7 | / | / | /
CCC(C)c1ccc(NC(=S)NC(C)C2CCCO2)cc1 (stereo not given) | i | i | i | i | -1.1 | -23.2 | / | / | /
N#Cc1ccccc1CSc1nc(N2CCCCC2)nc(N2CCCCC2)n1 | i | i | i | i | -0.87 | -10.6 | i | i | i
O=C(CN(c1cccc(C(F)(F)F)c1)S(=O)(=O)c1ccc(Cl)c([N+](=O)[O-])c1)NCc1ccccc1Cl | i | -8.27* | i | i | 0.08 | -8.0 | 41.5%* | i | 36.0%*
